# From PubChem
# The list is not random: actives were taken first. Their share in the collection is about 2.9%.
# ABHD4 inh – inhibitors of mouse ABHD4; Q8VD66; purified mABHD4, FP-Rh probe fluorescence polarization; inhibition, % at 8.92 µM; 370,000 compounds, 0.54% hits; AID 720543;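 active = inhibition exceeding the mean over every tested compound plus 3 SD, cut at about 30% in these data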;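 also: 0% = plate median of compound wells and 100% = S159A mutant with DMSO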
# Target sequence (Q8VD66 whole entry, looked up): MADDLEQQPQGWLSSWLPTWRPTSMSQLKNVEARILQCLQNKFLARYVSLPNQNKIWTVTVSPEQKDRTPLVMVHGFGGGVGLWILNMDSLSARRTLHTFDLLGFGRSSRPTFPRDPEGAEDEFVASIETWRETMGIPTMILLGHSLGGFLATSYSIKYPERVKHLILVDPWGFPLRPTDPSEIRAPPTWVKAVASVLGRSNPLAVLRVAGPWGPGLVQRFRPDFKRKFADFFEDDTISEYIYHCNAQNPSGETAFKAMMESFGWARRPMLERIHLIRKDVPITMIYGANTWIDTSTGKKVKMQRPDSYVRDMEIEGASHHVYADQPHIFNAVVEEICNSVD
#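 Test system: mABHD4 protein; Read-out basis: % inhibition; Incubation: 45 min + 60 min at 25 °C; Repeats: single replicate; Technique: fluorescence polarization with parallel and perpendicular emission, 525/598 nm; Compound: 8.92 µM, single dose; Benchmarks: full inhibition S159A mutant plus DMSO, zero as sample-well median.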
# PRMT1 FP inh – PRMT1 (human) inhibition, primary screen | recombinant PRMT1, activity-based probe fluorescence polarization | inhibition, % at 2.79 µM | 370,000 compounds, 1.3% hits | Q99873;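 active = inhibition above about 21% made by adding two undisclosed values, limit read from the data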
# ATG4B inh – ATG4B (human) cysteine protease inhibition | Q9Y4P1 | ATG4B cleavage of LC3-PLA2, NBD-HPC fluorescence, 1 h | inhibition, % at 8.33 µM | 340,000 compounds, 0.51% hits | AID 504462; in the data active = inhibition above about 40%
# HTRA1 inhibitor – inhibitors of human serine peptidase HTRA1. Q92743. recombinant HTRA1, FP-rhodamine activity-based probe, fluorescence polarization. inhibition, % at 5.96 µM. 340,000 compounds, 0.5% hits; in the data active = inhibition above about 36%;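 also: 0% = enzyme with DMSO and 100% = wells lacking enzyme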
# TCR-CD3 inh – inhibitors of human TCR-CD3 interaction; TAMRA-labeled TCR probe fluorescence, biochemical; inhibition, % at 9.4 µM; 360,000 compounds, 0.37% hits; AID 651800;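 also: recombinant mutant TCR 2C K166C tagged with TAMRA read by polarization; 0% = receptor in buffer alone and 100% = receptor with positive control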
# SIAE inh – blocks human sialic acid acetylesterase | Q9HAT2 | SIAE FP-Rh probe binding, fluorescence polarization | inhibition, % at 9.66 µM | 370,000 compounds, 0.69% hits;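 active = inhibition above a cutoff: mean of compounds within the control limits plus 3 SD of those, cut at about 17% in these data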;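 also: 0% = plate median of compound wells and 100% = probe without SIAE protein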
# HTRA1 inh conf – HTRA1 (human) inhibition, confirmation | shares compounds with HTRA1 inhibitor | recombinant HTRA1, FP-rhodamine activity-based probe, fluorescence polarization | inhibition, % at 5.96 µM | 1,600 compounds, 66% hits | AID 540248;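 active = mean inhibition over three repeats above a set limit taken from the earlier primary screen, cut at about 37% in these data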;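 also: 0% = HTRA1 with DMSO and 100% = wells lacking HTRA1; inhibitors block probe binding so polarization drops and inhibition rises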
# BSA probe FL – counter-screen for TCR-CD3 interaction inhibitors: BSA probe; shares compounds with TCR-CD3 inh; TAMRA-labeled BSA probe fluorescence counterscreen; 1,200 compounds, 10% hits; inhibition, % at 9.4 µM; in the data active = inhibition above about 23%;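 also: 0% = buffer low control and 100% = reference high control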
# TCR-CD3 inh conf – confirmation of human TCR-CD3 interaction inhibitors | TAMRA-labeled TCR probe fluorescence binding assay | inhibition, % at 9.4 µM | 1,200 compounds, 48% hits | AID 652036 | shares compounds with TCR-CD3 inh
# The depositor's hits bear a star; nt = no result given. Rule as the data show it, unless noted: active = inhibition above about 19%; inactive = the rest.
SMILES,ABHD4 inh,PRMT1 FP inh,ATG4B inh,HTRA1 inhibitor,TCR-CD3 inh,SIAE inh,HTRA1 inh conf,others
COc1cnc(-c2ccccn2)nc1Oc1ccc(Cl)c2ccccc12,-1,-6,-1,53*,4,1,54*,
Cc1cc(C)cc(N(CC(=O)NC2CCC(C)CC2)S(=O)(=O)c2ccc(C(C)(C)C)cc2)c1 (centres undefined),5,-5,nt,nt,nt,-1,nt,
COC(=O)C1CN(CCO)CCS(=O)(=O)N1Cc1cn(Cc2cccc(Cl)c2)nn1 (centres undefined),0,1,nt,nt,nt,-1,nt,
c1coc(-c2nc3ccccc3nc2-c2ccco2)c1,62*,42*,4,52*,34*,25*,10,
Cc1ccc(CNc2ccc(O)cc2)cc1,68*,16,-17,60*,27*,48*,27,BSA probe FL=-1;TCR-CD3 inh conf=2
Cc1cccc(N=Nc2ccc(O)c3ncccc23)c1,25,1,3,59*,6,8,64*,
O=C(CSc1ccc(Br)cc1)Nc1ccccc1Oc1ccccc1,4,0,9,-2,1,1,nt,
CCOc1cccc(/C=N/NC(=S)Nc2ccccc2[N+](=O)[O-])c1O,27,0,3,54*,31*,7,51*,BSA probe FL=-4;TCR-CD3 inh conf=15
CCCCCCCCC(=O)N/N=C/c1ccccn1,0,1,3,-1,5,-2,nt,
COc1ccccc1NC(=S)N(CCCN1CCOCC1)Cc1cn(C)c2ccccc12,1,1,-8,-4,-7,2,nt,
Oc1ccccc1N=Nc1ccccc1O,20,4,7,66*,19*,17,59*,BSA probe FL=-6;TCR-CD3 inh conf=5
CC1(C)Cc2ccccc2C(=O)N1,0,2,-3,1,4,-2,nt,
Cc1nnsc1C(=O)N/N=C/c1ccc2ccccc2c1O,5,15,-16,41*,41*,6,55*,BSA probe FL=-23;TCR-CD3 inh conf=29*
C[C@]12CCC[C@H](O1)c1c(cc3c(c1O)C(=O)c1c(O)cc(O)cc1C3=O)O2,2,1,5,37*,-2,-18,62*,
COc1ccc(CC(=O)Nc2nc3ccccc3[nH]2)cc1,-1,-8,-7,0,2,2,nt,
O=C(NNC(=O)c1cc2cc(Br)ccc2oc1=O)c1ccc(O)cc1O,27,3,-13,58*,46*,-8,83*,BSA probe FL=-15;TCR-CD3 inh conf=35*
C[C@@H](CO)N(CCc1cn(Cc2ccccc2)nn1)S(=O)(=O)c1ccccc1Br,5,1,nt,nt,nt,-4,nt,
COc1cc(C=O)ccc1OCc1cccc(Br)c1,-1,-2,4,-13,1,-3,nt,
Cc1ccc(C(=O)Nc2nnc(CC(=O)N/N=C/c3ccc(O)c(O)c3)s2)cc1,14,-2,-3,48*,34*,4,64*,BSA probe FL=-18;TCR-CD3 inh conf=68*
CCC1=NN(C(=O)c2ccccc2O)C(O)(c2ccccc2)C1 (centres undefined),13,13,14,54*,40*,16,65*,BSA probe FL=-8;TCR-CD3 inh conf=30*
Cc1cccc(N2CCN(C(=O)c3cc(S(=O)(=O)N(C)C)ccc3Cl)CC2)c1C,11,3,nt,nt,nt,3,nt,
Cc1ccc(NC(=O)COC(=O)CSC(=S)N2CCOCC2)cc1C,1,3,-16,6,-9,-5,nt,
CCOC(=O)c1c(NC(=O)C2C3C=CC(C3)C2C(=O)O)sc2c1CC(C)CC2 (centres undefined),5,4,0,1,-7,-1,nt,
O=C1CCCC2=C1Sc1ccc(Cl)cc1N2,5,9,-2,13,-2,7,nt,
O=C(CCN1C(=O)/C(=C\c2ccccc2)SC1=S)NNC(=O)c1ccccc1O,8,6,-3,56*,40*,-1,54*,BSA probe FL=-6;TCR-CD3 inh conf=36*
SMILES,ABHD4 inh,PRMT1 FP inh,ATG4B inh,HTRA1 inhibitor,TCR-CD3 inh,SIAE inh,HTRA1 inh conf,others
COc1ccc(N(C)S(=O)(=O)c2ccc(Cl)c(C(=O)NNC(=O)c3ccccc3O)c2)cc1,1,-3,5,42*,26*,13,32,BSA probe FL=3;TCR-CD3 inh conf=18
Nc1ccc(N2CCCCC2)cc1N1CCCCC1,23,6,4,51*,0,6,59*,
CN(C)c1ccc(C(CNC(=O)c2ccccc2F)c2c[nH]c3ccccc23)cc1 (centres undefined),2,-3,-13,-5,-3,0,nt,
O=C(NCc1ccccc1)c1ccc2c(=O)[nH]c3c(C(=O)NCC4CCCO4)sc(=S)n3c2c1 (centres undefined),26,1,-3,-4,5,-2,nt,
O=c1nc2sc3ccccc3n2c(=O)n1-c1cccc(Cl)c1,nt,nt,-7,-6,nt,nt,nt,
O=c1cc(-c2ccc(O)c(O)c2)oc2cc(O)cc(O)c12,26,4,-5,50*,25*,3,67*,BSA probe FL=-17;TCR-CD3 inh conf=21*
CCn1c(SCC(=O)Nc2ccc(C(=O)OC)cc2)nnc1-c1cccc(Cl)c1,-1,-2,nt,nt,nt,-4,nt,
COc1ccc(CN2C3=NC(c4ccccc4)CC(=O)N3/C(=C\c3ccccc3)C2c2ccccc2)c(OC)c1 (centres undefined),-6,3,nt,nt,nt,-1,nt,
Cc1cccc2cc(-c3ccccc3)c(-c3ccccc3)c[n+]12,17,4,-9,56*,3,1,74*,
COc1cc(Cl)ccc1OCc1cc(C(=O)N2C[C@H]3CC[C@H]2C3)no1,-2,1,-3,-2,4,12,nt,
COc1cccc2c1C(=O)c1c(O)c3c(c(O)c1C2=O)C[C@@](O)(C(=O)CO)C[C@@H]3O[C@H]1C[C@H](N)[C@H](O)[C@H](C)O1,52*,129*,-28,63*,137*,39*,67*,BSA probe FL=157*;TCR-CD3 inh conf=127*
C=CCN(Cc1ccccc1)C(C#CC(=C)C)Cc1ccccc1 (centres undefined),-2,-2,nt,nt,nt,5,nt,
Cc1ccn2cc(-c3ccc(O)c(O)c3)nc2c1,26,18,-5,44*,34*,6,65*,BSA probe FL=-9;TCR-CD3 inh conf=26*
NC(=O)C1CCN(c2nc(-c3ccc(Br)cc3)cs2)CC1,0,1,36,13,-6,1,nt,
N#C/C(=C/c1ccc(F)cc1)S(=O)(=O)c1ccccc1,5,3,-4,-9,4,1,nt,
COc1ccc(C(=O)OCCCN(C)C2CN(Cc3cn(Cc4ccccc4Cl)nn3)S(=O)(=O)C2)cc1OC (centres undefined),0,1,nt,nt,nt,3,nt,
CC(C)=CCCC1(C)C=Cc2c(c(C)cc3c2[nH]c2cc(O)ccc23)O1 (centres undefined),2,-2,2,46*,12,14,31,
